Data: ChEMBL document CHEMBL1123711, “Substituted 1,2,3,4-tetrahydroaminonaphthols: antihypertensive agents, calcium channel blockers, and adrenergic receptor blockers with catecholamine-depleting effects” (J Med Chem, 1987)
The source made the active and inactive calls. No cut-off for these calls is given here.

Assays:
Oryctolagus cuniculus = species: Oryctolagus cuniculus; assay: Calcium channel blocking activity in vitro in rabbit thoracic aorta preparation (n=4) by using linear regression analysis; assay type: functional
Summary of the method: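 Rabbit thoracic aorta strips held under a 4-g preload in PSS at 37 °C, pH 7.35, gassed with 95% O2/5% CO2, equilibrated ≥1 h. Contraction by high-K+ (100 mM) PSS with Na+ reduced equimolarly. At plateau, cumulative test concentrations were added and relaxation was normalized to initial tension. IC50 by regression on the linear part of the concentration–response curve.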

Rattus norvegicus [1] = assay: Antihypertensive activity as percent maximum (0-6 hr) decrease in blood pressure at 135 umol/kg po (~40-50 mg/kg) in 5 spontaneously hypertensive rats (SHR); NA denotes not active; assay type: functional, organism-based
Rattus norvegicus [2] = assay: Antihypertensive activity as percent average (over 24 hr) decrease in blood pressure at 135 umol/kg po (~40-50 mg/kg) in 5 spontaneously hypertensive rats (SHR); NA denotes not active; assay type: functional, organism-based
Rattus norvegicus [3] = assay: Antihypertensive activity as percent maximum (over 24 hr) decrease in blood pressure at 135 umol/kg, perorally (~40-50 mg/kg) in 5 spontaneously hypertensive rats (SHR); assay type: functional
Rattus norvegicus [4] = assay: Antihypertensive activity as percent maximum (0-6 hr) decrease in blood pressure at 135 umol/kg, perorally (~40-50 mg/kg) in 5 spontaneously hypertensive rats (SHR); assay type: functional
Rattus norvegicus [5] = assay: Antihypertensive activity as percent maximum (over 24 h) decrease in blood pressure at 135 umol/kg, perorally (~40-50 mg/kg) in 5 spontaneously hypertensive rats (SHR); assay type: functional
Rattus norvegicus [6] = assay: Antihypertensive activity as percent average (over 24 hr) decrease in blood pressure at 135 umol/kg po (~40-50 mg/kg) in 5 spontaneously hypertensive rats (SHR); assay type: functional
Rattus norvegicus [7] = assay: Antihypertensive activity as percent maximum (0-6 hr) decrease in blood pressure at 135 umol/kg po (~40-50 mg/kg) in 5 spontaneously hypertensive rats (SHR); assay type: functional
Rattus norvegicus [8] = assay: Antihypertensive activity as percent maximum (0-6 hr) decrease in blood pressure at 45 umol/kg poin 5 spontaneously hypertensive rats (SHR); assay type: functional
Rattus norvegicus [9] = assay: Antihypertensive activity as percent maximum (over 24 hr) decrease in blood pressure at 135 umol/kg, perorally (~40-50 mg/kg) in 5 spontaneously hypertensive rats (SHR); NA denotes no activity; assay type: functional, organism-based
Rattus norvegicus [10] = assay: Antihypertensive activity as percent maximum (0-6 hr) decrease in blood pressure at 135 umol/kg, perorally (~40-50 mg/kg) in 5 spontaneously hypertensive rats (SHR); NA denotes no activity; assay type: functional, organism-based
[11] = molecular target: Adrenergic receptor alpha; assay: Compound was evaluated for the alpha-Adrenoceptor pA2 blocking activity in vitro in rabbit thoracic aorta; assay type: functional, tissue-based, Oryctolagus cuniculus
Rattus norvegicus [12] = assay: Antihypertensive activity as percent maximum (0-6 hr) decrease in blood pressure at 45 umol/kg po (~22 mg/kg) in 4 spontaneously hypertensive rats (SHR); assay type: functional
Canis familiaris = species: Canis familiaris; assay: Compound was evaluated for the slow action potential blockade in canine Purkinje fibers in vitro (n = 4)
Rattus norvegicus [13] = assay: Antihypertensive activity as percent average (0-24 hr) decrease in blood pressure at 45 umol/kg po (~22 mg/kg) in 4 spontaneously hypertensive rats (SHR); assay type: functional
Rattus norvegicus [14] = assay: Percent Catecholamine-depletion in heart by administering a dose of 2 x 45 umol/kg, perorally to 4 spontaneously hypertensive rats (SHR).; assay type: functional
Summary of the method: (§1)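 SHR given two oral doses of 45 µmol/kg, 17 h apart. Rats decapitated 4 h after the second dose; hearts and brains quickly removed and frozen. Tissue extracts in glutathione centrifuged at 0 °C, and the protein-free supernatant diluted and assayed in duplicate for catecholamines by radioenzymatic kit.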

Rattus norvegicus [15] = assay: Percent Catecholamine-depletion in brain by administering a dose of 2 x 45 umol/kg, perorally to 4 spontaneously hypertensive rats (SHR).; assay type: functional; summary of the method: as §1
Rattus norvegicus [16] = assay: Antihypertensive activity as percent maximum (over 24 hr decrease in blood pressure at 135 umol/kg, perorally (~40-50 mg/kg) in 5 spontaneously hypertensive rats (SHR); assay type: functional

| SMILES | IC50 (Oryctolagus cuniculus) [nM] | Decrease (Rattus norvegicus [3]) [%] | Decrease (Rattus norvegicus [4]) [%] | further results |
| --- | --- | --- | --- | --- |
| COc1cc2c(cc1OC)C[C@H](OC)[C@@H](NCCC(c1ccccc1)c1ccccc1)C2 | 1800 |  |  | Decrease (Rattus norvegicus [1]): inactive; Decrease (Rattus norvegicus [2]): inactive |
| Cl.O[C@H]1Cc2cc3c(cc2C[C@@H]1NCCC(c1ccccc1)c1ccccc1)OCO3 | 300 | 25 | 25 |  |
| COc1ccc(OC)c2c1C[C@H](NCCC(C1CCCCC1)C1CCCCC1)[C@@H](O)C2.Cl |  | 23 | 27 |  |
| COc1cc2c(cc1OC)C[C@H](OC(C)=O)[C@@H](NCCC(c1ccccc1)c1ccccc1)C2.Cl | 2800 | 34 | 34 |  |
| COc1ccc(OC)c2c1C[C@H](NCCCc1nc3ccccc3s1)[C@@H](O)C2.Cl | 13500 | 16 | 16 |  |
| Cl.Oc1cc2c(cc1O)C[C@H](O)[C@@H](NCCC(c1ccccc1)c1ccccc1)C2 | 19600 |  |  | Decrease (Rattus norvegicus [6]): 30%; Decrease (Rattus norvegicus [8]): 29% |
| COc1ccc(OC)c2c1C[C@H](NCCCc1c[nH]c3ccccc13)[C@@H](O)C2.Cl | 23000 | 24 | 23 |  |
| COc1ccc(OC)c2c1C[C@H](NCCCc1ccccc1)[C@@H](O)C2.Cl | 5500 |  | 14 | Decrease (Rattus norvegicus [16]): 14% |
| COc1cc2c(cc1OC)C[C@H](O)[C@@H](NCCC(c1ccccc1)C(C)C)C2.Cl (some centres undefined) | 2500 |  | 8 | Decrease (Rattus norvegicus [5]): 10% |
| Cl.O[C@H]1Cc2ccccc2C[C@@H]1NCCC(c1ccccc1)c1ccccc1 | 400 | 8 | 11 |  |
| COc1ccc(OC)c2c1C[C@H](NCCCCc1ccccc1)[C@@H](O)C2.Cl | 3600 | 23 | 26 |  |
| COc1cc2c(cc1OC)C[C@H](O)[C@@H](NCCC(c1ccccc1)c1ccccc1OC)C2.Cl (some centres undefined) | 600 | 28 | 21 |  |
| COc1cc2c(cc1OC)C[C@H](NCCC(c1ccccc1)c1ccccc1)CC2.Cl | 200 |  |  | Decrease (Rattus norvegicus [6]): 12%; Decrease (Rattus norvegicus [7]): 11% |
| COc1cc2c(cc1OC)C[C@H](O)[C@@H](NCCC1c3ccccc3-c3ccccc31)C2.Cl | 1400 | 34 | 32 |  |
| COc1ccc(CCN(C)CCCC(C#N)(c2ccc(OC)c(OC)c2)C(C)C)cc1OC (centres undefined) | 300 |  |  | Max (Rattus norvegicus [12]): 16%; IC50 (Canis familiaris): 110 nM; Average (Rattus norvegicus [13]): 21%; Depletion (Rattus norvegicus [14]): 75%; Decrease (Rattus norvegicus [6]): 32%; Decrease (Rattus norvegicus [7]): 40% |

Further lines, with some results ahead:

| IC50 (Oryctolagus cuniculus) [nM] | SMILES | Decrease (Rattus norvegicus [3]) [%] | Decrease (Rattus norvegicus [4]) [%] | further results |
| --- | --- | --- | --- | --- |
| 1500 | COc1ccc(OC)c2c1C[C@H](NCCC(c1ccccc1)c1ccccc1)[C@@H](O)C2.Cl | 19 | 15 |  |
| 2000 | COc1ccc(OC)c2c1C[C@H](NCCCCC(c1ccccc1)c1ccccc1)[C@@H](O)C2.Cl |  | 10 | Decrease (Rattus norvegicus [5]): 10% |
| 9400 | COc1cc2c(cc1OC)C[C@H](O)[C@@H](NC(=O)CC(c1ccccc1)c1ccccc1)C2 | 16 | 6 |  |
| 1000 | Cc1cc2c(cc1C)C[C@H](O)[C@@H](NCCC(c1ccccc1)c1ccccc1)C2.Cl | 32 | 17 |  |
| 200 | COc1cc2c(cc1OC)C[C@H](NCCC(c1ccccc1)c1ccccc1)[C@H](O)C2.Cl |  |  | Decrease (Rattus norvegicus [6]): 19%; Decrease (Rattus norvegicus [7]): 14% |
| 800 | COc1ccc(OC)c2c1C[C@H](NCCCC(c1ccccc1)c1ccccc1)[C@@H](O)C2.Cl | 10 | 6 |  |
| 21000 | COc1ccc(OC)c2c1C[C@H](NCCc1ccccc1)[C@@H](O)C2 |  |  | Decrease (Rattus norvegicus [9]): inactive; Decrease (Rattus norvegicus [10]): inactive |
| 400 | COc1cc2c(cc1OC)C[C@H](O)[C@@H](NCCC(c1ccccc1)c1ccccc1)C2.Cl |  |  | pA2 [11]: 6; Max (Rattus norvegicus [12]): 21%; IC50 (Canis familiaris): 270 nM; Average (Rattus norvegicus [13]): 25%; Depletion (Rattus norvegicus [14]): 97%; Decrease (Rattus norvegicus [6]): 34%; Decrease (Rattus norvegicus [7]): 32%; Depletion (Rattus norvegicus [15]): 0% |
| 400 | COc1cc2c(cc1OC)C[C@H](N(C)CCC(c1ccccc1)c1ccccc1)[C@@H](O)C2 | 19 | 11 |  |
| 13300 | COc1ccc(OC)c2c1C[C@H](NCC(c1ccccc1)c1ccccc1)[C@@H](O)C2.Cl | 16 | 10 |  |
